Assay: Toxicity liver stage against HepG2, at 10uM
Type: cell-based
Set-up: test concentration 10 uM, cell line HepG2-A16-CD81EGFP
Settings: human, HepG2-A16-CD81EGFP cells; read-out: INHIBITION
Outline: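 Uninfected HepG2-A16-CD81EGFP cells, 3 × 10^3 per well, 1536-well, plated on prespotted compound at 10 μM final, parasite-free screening media added to match infected plates; puromycin 10 μM positive, DMSO 0.5% negative; run in parallel with 48 h PbLuc assay at 37 °C, 5% CO2; viability by CellTiter-Glo luminescence, normalized to controls.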

SMILES	cytotoxicity at 10 µM [%]
CCc1nc(C2CCCN2CC(=O)Nc2cc(C)no2)no1 (configuration not stated)	-1.68
N#Cc1ccc(CN2CCCCC2Cn2cccn2)cc1 (configuration not stated)	-8.96
Nc1cc(-c2c[nH]nc2C2CCCN2CCCc2ccccc2)ccn1 (configuration not stated)	3.75
CCOCC1CN(c2ccncn2)Cc2cnn(CC)c21 (configuration not stated)	3.04
Cc1nnc(NC(=O)CN2CCCC(c3ccn[nH]3)C2)s1 (configuration not stated)	-37.6
COc1ccc(CNC(=O)NCc2ccc(C(N)=O)cc2)cn1	-2.94
CCc1noc(C(C)N2CCC(NC(=O)c3ccc(C)s3)CC2)n1 (configuration not stated)	-9.9
Cc1cc(NCCO)nc(N2CCC(Cc3ccccc3)CC2)c1C#N	4.35
Cc1cc(C2CN(CC(=O)NCc3ccco3)CCO2)ccc1F (configuration not stated)	4.29
Cn1c(C(=O)NC2CCCC2)nc2c1CCN(Cc1ccccc1)C2	10.3
COCCC(=O)N1CCCC(CCc2ccc(F)c(F)c2)C1 (configuration not stated)	-2.59
CSc1ncn(-c2nc(N(C)C)nc(N(C)C)n2)n1	-3.54
CN1CCCc2sc(C(=O)NCc3cccnc3)nc21	14.9
NS(=O)(=O)CCNC(=O)CCc1cc(Br)cs1	-3.39
COc1cc(CCC(=O)NC2CC2)ccc1OCC(F)(F)F	-8.35
COc1cccc(CCC(=O)Nc2ccn(C)n2)c1OC	-2.14
COc1ccc(C2=NOC(C#N)C2)cc1 (configuration not stated)	-11.2
Cc1ncccc1CNCC1CCN(CC(O)c2ccccc2)CC1 (configuration not stated)	-6.76
COc1cccc2c1OCC(C(=O)NCc1ncc3c(n1)CCC3)C2 (configuration not stated)	-8.51
Cc1cc(CN2CCN(c3ccc4nncn4n3)CC2)no1	-4.6
O=C(CCOCC(F)(F)F)NS(=O)(=O)c1cccnc1	0.946
c1ccc(-c2nnc(CN3CCCC3Cn3cncn3)o2)cc1 (configuration not stated)	-7.42
c1ccc(N2CCC3(COCCN(c4ncccn4)C3)C2)nc1 (configuration not stated)	2.78

SMILES	cytotoxicity at 10 µM [%]
Cc1nn(C)cc1S(=O)(=O)NCC(c1ccccc1Cl)N1CCCC1 (configuration not stated)	-1.29
CCS(=O)(=O)N1CCCC2(CCCN2C(=O)c2cscn2)C1 (configuration not stated)	8.25
Cc1cc(F)ccc1N1CCCC(NC(=O)CCCn2ccnc2)C1 (configuration not stated)	3.45
CC1CN(C(=O)c2ccn(C)c(=O)c2)c2ccccc2NC1=O (configuration not stated)	2.94
O=C(Cn1ccnc1)N1C[C@@H]2CC[C@H](Oc3ccccc3)[C@@H]2C1	-3.71
Cc1cnn(CC2CCCN2C(=O)c2nccc3ccccc23)c1 (configuration not stated)	-2.14
CN(Cc1cccc(C(N)=O)c1)c1ncc(C#N)cc1Cl	8.36
Cc1ccsc1[C@@H]1CCN(C(=O)CCC(=O)c2ccccc2)C[C@H]1O	3.52
Cc1cnn(CCC(=O)N2CCN(C(=O)C(C)C)[C@@H]3CS(=O)(=O)C[C@@H]32)c1	2.47
CC(Nc1ccc2c(c1)CCC2)c1nc(C2CC2)no1 (configuration not stated)	7.92
CCc1cc(NCCCOC2CCN(C)CC2)ncn1	-8.34
CSc1cccc(NC(=O)N2CCC3(CCC(=O)N(C4CC4)C3)CC2)c1	9.27
CC(C)c1cc(C(=O)N2CCc3nc(C4CCCN4)ncc3C2)cs1 (configuration not stated)	-16.5
O=C(NCC1(c2ccc(F)cc2)CCCC1)N1CCOC(CO)C1 (configuration not stated)	0.323
COc1ccc(-c2nc(CN3CCCC3Cn3cccn3)no2)cc1 (configuration not stated)	-1.89
c1cnc(N2CCOCC3(CCN(c4cnccn4)CC3)C2)nc1	-103
Cc1ncsc1-c1nnc(C2CCN(Cc3ccc(Cl)cc3)CC2)o1	-4.41
Cc1ccc(C)c(OCc2cc(C(=O)N(C)CC(O)CO)no2)c1 (configuration not stated)	2.55
Cc1ccc(NC(=O)c2cc(S(=O)(=O)N3CCCCC3)c[nH]2)cc1F	1.26
Cc1ccsc1CNCC1CCCN1c1cccnn1 (configuration not stated)	-4.48
CN1CCN(C[C@@H]2CN(C3Cc4ccccc4C3)C[C@@H]2CO)CC1	8.29
c1ccc2c(c1)CCN(c1ncnc3sc4c(c13)CCNC4)C2	5.66
CCn1cc(S(=O)(=O)N2CCCCCC2c2cc(C)no2)cn1 (configuration not stated)	8.24

SMILES	cytotoxicity at 10 µM [%]
CC(C)c1nc(CC(=O)Nc2nc(CN3CCCCCC3)cs2)cs1	6.02
CC(NC(=O)NCc1cc[nH]n1)c1ccc2c(c1)CCC(=O)N2 (configuration not stated)	-9.37
O=c1n(CC2CCCCO2)nc(CC2CCNCC2)n1-c1ccccc1 (configuration not stated)	-6.66
CCOC(C)c1nc(CN2CCC(C3OCCO3)CC2)cs1 (configuration not stated)	-1.91
NC(=O)C1CCN(C(=O)NCCOc2ccc3c(c2)OCO3)C1 (configuration not stated)	-13.3
O=C(CN1CCOC(CNc2cccnn2)C1)NCc1ccccn1 (configuration not stated)	-0.945
CN(C)C(=O)N1CCC2(CC1)COCCN(c1ncccn1)C2	8.42
O=C(c1ccncc1F)N1Cc2nc(CN3CCCCC3)oc2C1	-105
Cc1cccc(-n2nc(CC(C)C)nc2CCn2ccc(=O)[nH]c2=O)c1	-3.7
COc1cccc(-c2cc(NCc3cscn3)n(C)n2)c1	3.69
Cc1nc(CNCc2cccc(OC34CCCN(CC3)C4)c2)n[nH]1 (configuration not stated)	-3.69
COc1cc(CNCCc2nc(C)cs2)cc2c1OCCO2	-2.4
C[C@@H]1CN(Cc2c[nH]c(CC3CCCC3)n2)CC[C@]1(C)O	3.69
CCS(=O)(=O)N1CC[C@H]2OCC[C@@]2(c2nnc(C)o2)C1	7.95
COCCCN1CCN(CCOC)C(C)C1 (configuration not stated)	-13.4
Cc1ccc(C2CC(=O)NCc3nc(N)sc32)cc1C (configuration not stated)	-8.47
Cc1cncc(C(=O)N2CCCC(O)(CN3CCCC3)C2)c1 (configuration not stated)	10.1
CCc1ccc(CN(C)Cc2cnc(S(=O)(=O)CC)n2CCOC)cc1	-2.19
CN(Cc1ccncc1)C1CC2(CCN(c3ncc(F)cn3)CC2)C1	52.4
CCCNC(=O)c1cccc(CNCc2csc(C(C)C)n2)c1	6.14
Cc1onc(-c2ccncc2)c1C(=O)NC1CCCOC1 (configuration not stated)	4.51
CN(CC(N)=O)Cc1csc(-c2ccc(F)cc2)n1	2.5
Cn1cnc(S(=O)(=O)N2C[C@H]3CN(Cc4cccnc4)C[C@H]3C2)c1	8.46

SMILES	cytotoxicity at 10 µM [%]
O=C(O)c1c(-c2ccoc2)ncc2c1CCN(C1CCOC1)C2 (configuration not stated)	17
CN(CCNc1ncc2c(n1)CCN2c1ccccc1)S(C)(=O)=O	0.557
CO[C@H]1CCN(Cc2c(C)noc2C)[C@@H]2CN(Cc3ccncc3)C[C@H]12	5.59
COc1ccc(CN2CCC3(CCN(c4cccnc4)C3=O)C2)cc1 (configuration not stated)	5.16
CN1CCCc2cc(-c3cncn3CCNC3CCS(=O)(=O)C3)ccc21 (configuration not stated)	-2.42
CCc1cnc(CN(C)C2CCN(CCc3ccccn3)C2)o1 (configuration not stated)	-14.2
CN(Cc1ccnc2ccccc12)C1CCS(=O)(=O)C1 (configuration not stated)	4.36
COC1CN(C(=O)CC2CCCC2)CCC(=O)N(C)c2ccccc21 (configuration not stated)	-32.8
O=C(CCNC(=O)c1cnccn1)Nc1ncc[nH]1	-44.7
Cc1csc(CNC(=O)NC(C)c2ccc3c(c2)OCCO3)n1 (configuration not stated)	-5.72
Cc1ccccc1-c1cncc(C2CCN(Cc3cnn(C)c3)CC2)n1	-30.6
Cc1ccoc1C(=O)NCC(Cc1ccc(F)cc1)C(N)=O (configuration not stated)	-0.77
COCCC1(CNC(=O)Nc2ccnc(C)c2)CCCC1	2.12
c1cn(CC2CCOCC2)c(-c2cc(CN3CCCC3)cs2)n1	-2.96
CN(C)C(=O)c1cccc(CCNS(C)(=O)=O)c1	-6.46
Cn1cc(CNCC(c2ccc(Cl)cc2)n2cccn2)cn1 (configuration not stated)	1.21
O=C(c1ccnnc1)N1C[C@@H]2CN(c3ncccn3)C[C@@H]2C1	7.19
Cc1ncc(-c2nc3cc(S(=O)(=O)N4CCCC4)ccc3n2C)cn1	-21
CNc1cc2c(nn1)CCN(C(=O)c1coc(Br)c1)C2	-13.6
CCn1ncc2c1C(COC)N(C(=O)c1cscn1)CC2 (configuration not stated)	-98.1
CSc1ncccc1C(=O)N1C[C@@H]2CC[C@H]1CN(c1cnccn1)C2	-2.72
O=C(NCc1cccnc1)Nc1ccn(CC(F)F)n1	1.68
O=C(c1cn(-c2ccccc2Cl)nn1)N1CCSCC1	8.24

SMILES	cytotoxicity at 10 µM [%]
OCC1(Cc2cccc(Cl)c2)CCCN(c2ncccn2)C1 (configuration not stated)	0.668
CN(C)C(=O)CN1C[C@H]2CCN(Cc3ccccc3)CC[C@H]2S1(=O)=O	9.82
CCn1nc(C)cc1C(=O)NCc1noc(C(C)(C)C)n1	8.7
CC(C)(C)c1nnc(CN(Cc2cccs2)CC2CCCO2)o1 (configuration not stated)	15.8
COc1ccnc(N(C)Cc2csc(C)n2)n1	-2.62
CC1(C)CN=C(N2CCN(CCCN3CCOCC3)CC2)S1	-17.6
Cc1cnc(C(=O)N2CCCN(Cc3cnn(C(C)C)c3)CC2)cn1	1.28
N#Cc1ccc(C(=O)NS(=O)(=O)c2ccc(F)c(F)c2)cc1	-4.11
CN(C)c1ncc(-c2ccc(C(N)=O)cc2)c(C2CCNC2)n1 (configuration not stated)	-0.892
O=C(CCn1cncn1)NC1(c2cccc(Br)c2)CCC1	-20.2
COc1ccnc(N2CCN(C(=O)Cc3ccc(C#N)cc3)CC2)n1	4.09
COC(=O)CC(NC(=O)c1cccc(CS(C)(=O)=O)c1)c1cccs1 (configuration not stated)	-44.8
Cc1c[nH]nc1C1CN(Cc2cnn(-c3ccccc3C(=O)O)c2)C1	3.32
CC(CN1CCOCC1)NC(=O)NCc1cccs1 (configuration not stated)	-15.9
Cn1cnc(S(=O)(=O)NCCCN2CCOCC2)c1Cl	-11.2
Cc1nccn1CCCNc1ncccc1C#N	-9.09
CSc1ccc(NC(=O)Nc2ccc3c(c2)N(S(C)(=O)=O)CC3)cc1	48.5
CCc1c(C)[nH]c(C2(N)CCCC2)nc1=O	-0.327
Cc1ccn(CCC(=O)NCc2ccc(C)o2)n1	-2.96
Cc1n[nH]c(C2CN(C(=O)c3ccc4c(c3)COC4)CCO2)n1 (configuration not stated)	17.4

From ChEMBL document CHEMBL4513216, “Probing the Open Global Health Chemical Diversity Library for Multistage-Active Starting Points for Next-Generation Antimalarials” (ACS Infect Dis, 2020)
